The text below walks through data of ChEMBL document CHEMBL1926656, “Cyclopeptide Alkaloids from Ziziphus apetala” (J Nat Prod, 2011).

Each structure is given as a SMILES string. Activity calls are given as the source filed them. The rule behind the calls is not given here.

One experiment relates to HeLa. The experiment in a line: Cytotoxicity against human HeLa cells. The format is functional, cell-based.
The test system of the next experiment is BGC-823. The experiment can be described thus: Cytotoxicity against human BGC823 cells. The format is functional, cell-based.
The target of experiment [1] is 11-beta-hydroxysteroid dehydrogenase 1 (Homo sapiens, UniProt P28845). The experiment can be described thus: Inhibition of human 11beta-HSD1 expressed in human HEK293 cells assessed as conversion of [3H]cortisone to [3H]cortisol by scintillation proximity assay. The class given is cell-based. The method in brief:
(§1)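 Full-length human or mouse 11β-HSD1 cDNA in pcDNA3, stably expressed in HEK-293 cells selected with 700 μg/mL G418; microsomal fraction used as enzyme. Microsomes incubated with NADPH and [3H]cortisone; [3H]cortisol product captured by monoclonal antibody on protein A-coated SPA beads. Glycyrrhizinic acid positive control. IC50 as mean ± SD, n = 3.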

In experiment [2] the target is 11-beta-hydroxysteroid dehydrogenase 1 (Mus musculus, UniProt P50172). The experiment can be described thus: Inhibition of mouse 11beta-HSD1 expressed in human HEK293 cells assessed as conversion of [3H]cortisone to [3H]cortisol by scintillation proximity assay. The format is cell-based. The method in brief:
as §1
On the technique in general: SPA uses beads or plates that emit light when radiolabelled molecules are held near them.

What is called IC50 is the point on the concentration scale where inhibition reaches its midpoint.

11-beta-hydroxysteroid dehydrogenase 1 (Homo sapiens, UniProt P28845), sequence (P28845 whole entry): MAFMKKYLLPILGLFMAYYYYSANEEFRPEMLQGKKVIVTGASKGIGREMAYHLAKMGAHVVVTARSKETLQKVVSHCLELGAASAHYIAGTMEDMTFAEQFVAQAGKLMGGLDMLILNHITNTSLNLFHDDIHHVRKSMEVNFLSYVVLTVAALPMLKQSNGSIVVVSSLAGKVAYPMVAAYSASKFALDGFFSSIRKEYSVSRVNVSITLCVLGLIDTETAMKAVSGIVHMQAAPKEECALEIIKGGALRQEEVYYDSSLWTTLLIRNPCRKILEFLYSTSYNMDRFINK
11-beta-hydroxysteroid dehydrogenase 1 (Mus musculus, UniProt P50172), sequence (P50172 whole entry): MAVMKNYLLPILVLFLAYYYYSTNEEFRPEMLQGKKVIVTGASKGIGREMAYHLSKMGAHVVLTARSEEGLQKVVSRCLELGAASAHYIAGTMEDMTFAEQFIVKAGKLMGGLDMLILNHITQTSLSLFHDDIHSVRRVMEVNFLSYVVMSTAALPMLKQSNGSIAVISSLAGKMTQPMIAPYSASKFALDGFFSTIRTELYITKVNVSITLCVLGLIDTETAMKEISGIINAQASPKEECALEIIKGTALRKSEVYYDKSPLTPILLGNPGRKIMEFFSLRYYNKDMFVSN

Turning to `CC(C)[C@H](NC(=O)[C@@H](C)N(C)C)C(=O)N1CC[C@@H]2Oc3ccc(cc3)/C=C\NC(=O)[C@H](Cc3ccccc3)NC(=O)[C@H]21`, the outcome with HeLa and with BGC-823 was inactive.
Turning to `CC(C)[C@H](NC(=O)[C@H](C)[N+](C)(C)[O-])C(=O)N1CC[C@@H]2Oc3ccc(cc3)/C=C\NC(=O)[C@H](Cc3ccccc3)NC(=O)[C@H]21`, the result in the experiment with HeLa and in the experiment on BGC-823 was inactive.
For `CC(C)[C@@H](C(=O)N1CC[C@@H]2Oc3ccc(cc3)/C=C\NC(=O)[C@H](Cc3ccccc3)NC(=O)[C@H]21)N1CN(C)[C@@H](C)C1=O`, the outcome in the experiment with HeLa and in the experiment on BGC-823 was inactive.
Regarding `CC(C)[C@H](NC(=O)C(C)N(C)C=O)C(=O)N1CC[C@@H]2Oc3ccc(cc3)/C=C\NC(=O)[C@H](Cc3ccccc3)NC(=O)[C@H]21` (stereo not given in full), the outcome in the experiment with HeLa and in the experiment on BGC-823 was inactive.
For `CC1(C)[C@@H](O[C@H]2O[C@H](C(=O)O)[C@@H](O)[C@H](O)[C@H]2O[C@@H]2O[C@H](C(=O)O)[C@@H](O)[C@H](O)[C@H]2O)CC[C@]2(C)[C@H]3C(=O)C=C4[C@@H]5C[C@@](C)(C(=O)O)CC[C@]5(C)CC[C@@]4(C)[C@]3(C)CC[C@@H]12` [GLYCYRRHIZIN], the half-maximal inhibitory concentration (IC50) worked out at 0.0186 µM in experiment [1] and 0.0295 µM in experiment [2].
`CC(C)[C@H](NC(=O)[C@H](C)N(C)C)C(=O)N1CC[C@@H]2Oc3ccc(cc3)/C=C\NC(=O)[C@H](Cc3ccccc3)NC(=O)[C@H]21` [MAURITINE A]: the outcome in the experiment on HeLa and with BGC-823 was inactive. Also, the concentration for half-maximal inhibition (IC50) in experiment [1] was 90.3 µM; in experiment [2], 54.2 µM.
For the compound `CC(C)[C@H](NC(=O)[C@@H](C)[N+](C)(C)[O-])C(=O)N1CC[C@@H]2Oc3ccc(cc3)/C=C\NC(=O)[C@H](Cc3ccccc3)NC(=O)[C@H]21`, the result with HeLa and with BGC-823 was inactive.
Turning to `CN[C@@H](C)C(=O)N[C@H](C(=O)N1CC[C@@H]2Oc3ccc(cc3)/C=C\NC(=O)[C@H](Cc3ccccc3)NC(=O)[C@H]21)C(C)C`, the result in the experiment on HeLa and with BGC-823 was inactive.
`C/C(=N/O)C(=O)N[C@H](C(=O)N1CC[C@@H]2Oc3ccc(cc3)/C=C\NC(=O)[C@H](Cc3ccccc3)NC(=O)[C@H]21)C(C)C`: the outcome in the experiment with HeLa and in the experiment with BGC-823 was inactive.
